Measured values published in ChEMBL document CHEMBL4732155 (Eur J Med Chem, 2021).
Active and inactive are the calls of the source. No cut-off for these calls is given here.

Assays:
[1] = Effect on PLEC expression in human HCT-116 cells at 30 uM measured after 6 hrs by LC-MS/MS analysis relative to control; type: functional
Procedure, shortened: (§1)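 HCT116 cells treated 6 h with DMSO, 15 μM or 30 μM compound, then pelleted. Peptides (1 μg) separated on a 25 cm C18 nano-column with a 136 min gradient and analysed by label-free LC-MS/MS on an Orbitrap Eclipse. Searched against the UniProt human database and quantified from normalized abundance. Two independent biological replicates per group; log2 fold change versus DMSO, p < 0.05.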

[2] = Effect on SQSTM1 expression in human HCT-116 cells at 30 uM measured after 6 hrs by LC-MS/MS analysis relative to control; type: functional; procedure, shortened: as §1
[3] = Inhibition of proteasomal turnover of p97-independent ODD-luciferase reporter substrate in human HeLa cells incubated for 120 mins by luciferase reporter gene assay; type: functional, cell-based; settings: 2 h
Procedure, shortened: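 HeLa cells co-expressing UbG76V-GFP and ODD-Luc were seeded at 5000/well in clear DMEM with 2.5% FBS. They were pretreated with 4 μM MG132 for 60 min at 37 °C, washed with PBS, then given cycloheximide plus compound for 120 min at 37 °C and washed. GFP was read by high-content confocal imaging, then luminescence after 10 min with D-luciferin at r.t. IC50 was fitted from quadruplicates.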

[4] = molecular target: T1, Transitional endoplasmic reticulum ATPase (Homo sapiens, UniProt P55072); assay: Inhibition of His6-tagged p97 (unknown origin) expressed in Escherichia coli BL21 (DE3) assessed as reduction in ATPase activity measured after 60 mins by biomol green reagent based assay
Procedure, shortened: (§2)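 His6-p97 expressed in E. coli BL21(DE3), purified by Ni-NTA and gel filtration (500–600 kDa fractions, ≥95% pure). Phosphate read by Biomol Green at 635 nm. Eight-dose titrations; IC50 from six replicates. Thiol tests added DTT or cysteine during preincubation.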
Target sequence in this assay (P55072 whole entry): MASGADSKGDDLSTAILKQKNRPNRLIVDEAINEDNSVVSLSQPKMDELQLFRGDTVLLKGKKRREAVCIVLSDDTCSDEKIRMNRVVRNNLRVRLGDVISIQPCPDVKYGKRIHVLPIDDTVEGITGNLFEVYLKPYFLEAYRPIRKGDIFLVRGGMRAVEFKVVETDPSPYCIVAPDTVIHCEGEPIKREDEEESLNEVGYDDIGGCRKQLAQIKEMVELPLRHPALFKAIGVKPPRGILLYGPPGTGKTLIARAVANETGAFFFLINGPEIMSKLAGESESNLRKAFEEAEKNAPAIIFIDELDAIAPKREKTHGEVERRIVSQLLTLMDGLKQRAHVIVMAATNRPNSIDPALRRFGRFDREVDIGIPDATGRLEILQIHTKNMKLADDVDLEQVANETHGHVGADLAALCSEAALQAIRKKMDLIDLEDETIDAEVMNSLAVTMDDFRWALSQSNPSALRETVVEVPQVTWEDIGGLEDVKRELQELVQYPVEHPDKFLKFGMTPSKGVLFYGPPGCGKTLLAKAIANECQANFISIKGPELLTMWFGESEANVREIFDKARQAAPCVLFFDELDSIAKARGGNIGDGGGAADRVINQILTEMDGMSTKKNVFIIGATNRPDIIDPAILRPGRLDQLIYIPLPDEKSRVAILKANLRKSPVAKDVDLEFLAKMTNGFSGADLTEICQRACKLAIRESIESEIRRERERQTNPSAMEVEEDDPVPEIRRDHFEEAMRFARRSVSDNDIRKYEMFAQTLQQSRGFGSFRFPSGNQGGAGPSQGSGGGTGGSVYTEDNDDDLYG

[5] = Effect on GOLGA3 expression in human HCT-116 cells at 15 uM measured after 6 hrs by LC-MS/MS analysis relative to control; type: functional; procedure, shortened: as §1
[6] = Effect on BRIX1 expression in human HCT-116 cells at 30 uM measured after 6 hrs by LC-MS/MS analysis relative to control; type: functional; procedure, shortened: as §1
[7] = Effect on PRKRIR expression in human HCT-116 cells at 30 uM measured after 6 hrs by LC-MS/MS analysis relative to control; type: functional; procedure, shortened: as §1
[8] = Effect on CDK2AP1 expression in human HCT-116 cells at 15 uM measured after 6 hrs by LC-MS/MS analysis relative to control; type: functional; procedure, shortened: as §1
[9] = Effect on KNTC1 expression in human HCT-116 cells at 15 uM measured after 6 hrs by LC-MS/MS analysis relative to control; type: functional; procedure, shortened: as §1
[10] = Effect on AP2M1 expression in human HCT-116 cells at 30 uM measured after 6 hrs by LC-MS/MS analysis relative to control; type: functional; procedure, shortened: as §1
[11] = Effect on EPPK1 expression in human HCT-116 cells at 15 uM measured after 6 hrs by LC-MS/MS analysis relative to control; type: functional; procedure, shortened: as §1
[12] = Effect on PLEC expression in human HCT-116 cells at 15 uM measured after 6 hrs by LC-MS/MS analysis relative to control; type: functional; procedure, shortened: as §1
[13] = molecular target: Transitional endoplasmic reticulum ATPase (Homo sapiens, UniProt P55072, C522A); assay: Inhibition of His6-tagged p97 C522A mutant (unknown origin) expressed in Escherichia coli BL21 (DE3) assessed as reduction in ATPase activity measured after 60 mins by biomol green reagent based assay; procedure, shortened: as §2
Transitional endoplasmic reticulum ATPase (Homo sapiens, UniProt P55072, C522A), sequence (P55072 2-806 C522A limits assumed): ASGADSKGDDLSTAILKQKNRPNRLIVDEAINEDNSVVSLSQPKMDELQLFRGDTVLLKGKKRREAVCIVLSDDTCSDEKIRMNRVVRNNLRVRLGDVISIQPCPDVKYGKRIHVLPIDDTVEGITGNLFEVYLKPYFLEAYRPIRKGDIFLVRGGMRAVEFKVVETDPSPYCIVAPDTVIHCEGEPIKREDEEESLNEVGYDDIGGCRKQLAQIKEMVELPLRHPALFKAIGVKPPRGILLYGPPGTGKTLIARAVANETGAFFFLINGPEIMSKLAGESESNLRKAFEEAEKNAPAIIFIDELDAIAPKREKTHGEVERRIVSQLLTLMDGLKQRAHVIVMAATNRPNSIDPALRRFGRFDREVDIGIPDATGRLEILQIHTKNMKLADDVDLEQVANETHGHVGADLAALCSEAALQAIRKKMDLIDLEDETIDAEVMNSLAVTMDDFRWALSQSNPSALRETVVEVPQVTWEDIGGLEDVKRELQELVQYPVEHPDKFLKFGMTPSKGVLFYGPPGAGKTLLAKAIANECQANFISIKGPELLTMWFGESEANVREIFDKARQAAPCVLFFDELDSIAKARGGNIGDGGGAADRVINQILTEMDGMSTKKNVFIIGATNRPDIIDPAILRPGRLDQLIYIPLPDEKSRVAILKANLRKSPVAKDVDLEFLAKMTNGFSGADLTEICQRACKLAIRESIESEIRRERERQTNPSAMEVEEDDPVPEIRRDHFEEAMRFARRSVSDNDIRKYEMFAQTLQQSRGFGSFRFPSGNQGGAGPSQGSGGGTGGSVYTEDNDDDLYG

[14] = Effect on PRKRIR expression in human HCT-116 cells at 15 uM measured after 6 hrs by LC-MS/MS analysis relative to control; type: functional; procedure, shortened: as §1
[15] = tested on: HeLa; assay: Antiproliferative activity against human HeLa cells after 48 hrs by celltiter-glo luminescence assay; type: functional, cell-based
[16] = Selectivity ratio of IC50 for inhibition of proteasomal turnover of p97-independent ODD-luciferase reporter substrate in human HeLa cells to IC50 for inhibition of p97 in human HeLa cells assessed as reduction in proteasomal turnover of p97-dependent reporter substrate UbG76V-GFP
Procedure, shortened: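 HeLa cells stably carrying both UbG76V-GFP and ODD-Luc, in DMEM with 2.5% FBS, received 4 μM MG132 for 60 min at 37°C. After PBS washes they got cycloheximide plus compound for 120 min at 37°C. GFP was read by confocal imaging, then luminescence after D-luciferin (10 min, r.t.). IC50s for each reporter came from quadruplicates.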

[17] = Inhibition of yeast Cdc48 assessed as reduction in ATPase activity measured after 60 mins by biomol green reagent based assay; set-up: species or system Saccharomyces cerevisiae
Procedure, shortened: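 Incubation ran 60 min at room temperature and was stopped with Biomol Green. Phosphate was read as absorbance at 635 nm. IC50 came from an eight-dose titration, six replicates.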

[18] = Effect on SQSTM1 expression in human HCT-116 cells at 15 uM measured after 6 hrs by LC-MS/MS analysis relative to control; type: functional; procedure, shortened: as §1
[19] = molecular target: T1, Transitional endoplasmic reticulum ATPase; assay: Binding affinity to His6-tagged p97 (unknown origin) expressed in Escherichia coli BL21 (DE3) assessed as Cys522-adduct formation by tandem mass spectrometry
Target sequence in this assay (P55072 2-806 limits assumed): as the sequence (P55072 2-806 C522A limits assumed) above, with A521C counted along it

[20] = tested on: HCT-116; assay: Antiproliferative activity against human HCT-116 cells after 48 hrs by celltiter-glo luminescence assay; type: functional, cell-based; settings: HCT-116, 48 h
[21] = Effect on STIM1 expression in human HCT-116 cells at 15 uM measured after 6 hrs by LC-MS/MS analysis relative to control; type: functional; procedure, shortened: as §1
[22] = Effect on EPPK1 expression in human HCT-116 cells at 30 uM measured after 6 hrs by LC-MS/MS analysis relative to control; type: functional; procedure, shortened: as §1
[23] = Effect on BRIX1 expression in human HCT-116 cells at 15 uM measured after 6 hrs by LC-MS/MS analysis relative to control; type: functional; procedure, shortened: as §1
[24] = Effect on AP2M1 expression in human HCT-116 cells at 15 uM measured after 6 hrs by LC-MS/MS analysis relative to control; type: functional; procedure, shortened: as §1
[25] = Effect on KEAP1 expression in human HCT-116 cells at 15 uM measured after 6 hrs by LC-MS/MS analysis relative to control; type: functional; procedure, shortened: as §1
[26] = tested on: HCT-116; assay: Antiproliferative activity against CB-5083-resistant human HCT-116 cells after 48 hrs by celltiter-glo luminescence assay; type: functional, cell-based
Procedure, shortened: (§3)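 CellTiter-Glo viability in HCT116 lines carrying resistance mutations in p97 (CB-5083-resistant: D649A/T688A; NMS-873-resistant: A530T). Cells seeded at 750 or 3000/well within the linear range of a per-line standard curve, in DMEM with 5% FBS. Treated 24 h after seeding with eight three-fold dilutions for 48 h. IC50 from percent growth versus DMSO control; mean ± SEM of four replicate experiments.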

[27] = tested on: HCT-116; assay: Antiproliferative activity against NMS-873-resistant human HCT-116 cells after 48 hrs by celltiter-glo luminescence assay; type: functional, cell-based; procedure, shortened: as §3
[28] = Effect on ZFAND1 expression in human HCT-116 cells at 30 uM measured after 6 hrs by LC-MS/MS analysis relative to control; type: functional; procedure, shortened: as §1

Compound: C=CC(=O)Nc1ncnc2c1c(-c1ccccc1)nn2C(C)(C)C
- log2FC [1]: 0.58
- log2FC [2]: 0.97
- IC50 [3]: 35 µM
- IC50 [4]: 0.6 µM
- log2FC [5]: -0.36
- log2FC [6]: 0.7
- log2FC [7]: 0.68
- log2FC [8]: -0.48
- log2FC [9]: -0.43
- log2FC [10]: -0.38
- log2FC [11]: 0.38
- log2FC [12]: 0.33
- IC50 [13]: 110 µM
- log2FC [14]: 0.69
- IC50 [15]: 6.1 µM
- Selectivity ratio [16]: 20
- IC50 [17]: 376 µM
- log2FC [18]: 0.42
- Activity [19]: Active
- IC50 [20]: 2.7 µM
- log2FC [21]: 1.49
- log2FC [22]: 0.64
- log2FC [23]: 0.52
- log2FC [24]: -0.33
- log2FC [25]: -0.46
- Activity [26]: Active
- Activity [27]: Active
- log2FC [28]: 0.42
